The term logP denotes a log measure of how a compound divides between an organic and an aqueous phase.

One data set in a line: Partition coefficient (logP). To be noted: octanol/water. The data set is classed as physicochemical. An outline of the steps: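 Shake-flask partitioning of the neutral amine species between 1-octanol and 0.1 N NaOH. Both phases were analysed by gas chromatography on 10% Apiezon L with 2% KOH on 80-100 mesh Chromosorb WAW. Observed log P was taken from the phase distribution.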
In turn, `CNC1C2CC[C@H]1c1ccccc12` (stereo in doubt; 11) displayed a logP of 2.47.
Same read-out and setting: next, `NC1C2CC[C@H]1c1ccccc12` (stereo in doubt; 19): 2.08.

The data set is the same for the next values; noted with them: octanol/water; read-out: logP.
As to `N[C@@H]1CC2O[C@@H]1c1ccccc12`, the logP was determined as 0.75.
`N[C@@H]1CC2CCC1c1ccccc12` (some centres undefined): the log partition coefficient (logP) is 2.32.
Regarding `CCCN[C@H]1CC2C[C@@H]1c1ccccc12`, the logP came to 3.13.
For `NC1C2CC[C@H]1c1ccccc12` (stereo in doubt; 17), the logP came to 2.13.
The same measure, in the same setting: for `CCN[C@@H]1CC2C[C@@H]1c1ccccc12` the value was 2.72; for `CCCN[C@@H]1CC2C[C@@H]1c1ccccc12`, 3.3; for `CN[C@H]1CC2O[C@@H]1c1ccccc12`, 0.59.
As to `N[C@@H]1CC2C[C@@H]1c1cc(C(F)(F)F)ccc12`, the logP turned out to be 3.19.
On to `N[C@H]1CC2C[C@@H]1c1ccc(C(F)(F)F)cc12`, for which the logP was determined as 2.91.
Consider `CNC1C2CC[C@H]1c1ccccc12` (stereo in doubt; 13), for which the logP stood at 2.37.
As to `CN[C@@H]1CC2CC[C@@H]1c1ccccc12`, the logP was determined as 2.68.
For `N[C@H]1CC2O[C@@H]1c1ccccc12`, the logP is 0.4.
As for `CN[C@H]1CC2C[C@@H]1c1ccccc12`, the logP came to 2.32.
As to `N[C@@H]1CC2C[C@@H]1c1ccc(C(F)(F)F)cc12`, the logP was determined as 3.21.
In the case of `CN[C@H]1CC2CC[C@@H]1c1ccccc12`, the logP was 2.59.
Take `N[C@H]1CC2C[C@@H]1c1cc(C(F)(F)F)ccc12`: the logP worked out at 2.85.
Still for that read-out and setting: for `CN[C@@H]1CC2O[C@@H]1c1ccccc12` the value was 0.91; for `N[C@H]1CC2CC[C@@H]1c1ccccc12`, 2.29; for `N[C@@H]1CC2C[C@@H]1c1ccccc12`, 2.09.
In the case of `N[C@H]1CC2C[C@@H]1c1ccccc12`, the logP was 2.
Still for that read-out and setting: for `CCN[C@H]1CC2C[C@@H]1c1ccccc12` the value was 2.62; for `CN[C@@H]1CC2C[C@@H]1c1ccccc12`, 2.41.

The values above are taken from ChEMBL document CHEMBL1122416, “An extension of the f-fragment method for the calculation of hydrophobic constants (log P) of conformationally defined systems” (J Med Chem, 1983).
